# Experimental data gathered from unrelated publications.
# Each line is one published result; the experiments were not run side by side.
# Target: Activin receptor type-1-like (ACVRL1, Homo sapiens, UniProt P37023)
SMILES,read-out,mode,method,tested at,measurement,result
N#CCCc1ccc2c(c1)-c1[nH]c3ccc([N+](=O)[O-])cc3c1CC(=O)N2,cell-free assay,,,0.5 µM,remaining signal,53.6%
Cc1ccc(NC(=O)c2ccc(C)c(C(F)(F)F)c2)cc1C#Cc1nn(C2CCC(O)CC2)c2ncnc(N)c12 (stereo not drawn),cell-free assay,,,10 µM,remaining signal,71%
CCC(=O)N[C@@H]1CC[C@H](C(=O)N(C)c2ccc(-c3nc4ccccc4o3)cc2)C1,cell-free assay,,competition with immobilised ligand,1 µM,remaining binding,100%
Cc1cc(NC(=O)c2cccc3cc(-c4cccc5[nH]nc(N)c45)ccc23)ccc1F,enzyme activity,inhibitor,,0.1 µM,activity vs control,143%
Cc1cnc(NC2CCOCC2)nc1-n1cnc(C(=O)NC(CN)c2cc(F)cc(Cl)c2)c1 (stereo not drawn),enzyme activity,inhibitor,radiometric,1 µM,remaining activity,100%
O=C(O)[C@@H]1[C@@H](Cn2nnc3ccccc3c2=O)CC[C@H]1C(=O)c1ccc(OCCC2CCOCC2)cc1,binding,,competition with immobilised ligand,1 µM,remaining binding,97%
CCN(CC)CCNC(=O)c1c(C)[nH]c(/C=C2\C(=O)Nc3ccc(F)cc32)c1C,cell-free assay,,,0.5 µM,remaining signal,112%
Cc1sc(C(=O)NC2COC2)cc1-n1cc(NC(=O)Nc2c(F)cccc2Cl)cn1,enzyme activity,inhibitor,,10 µM,remaining activity,78.7%
C#Cc1cccc(Nc2ncnc3cc(OCCOC)c(OCCOC)cc23)c1,cell-free assay,,,0.5 µM,remaining signal,101%
Cc1ccc(C(=O)NCc2ccsc2)cc1C#Cc1cn(C(C)C)c2ncnc(N)c12,enzyme activity,inhibitor,,1 µM,activity vs control,94%
O=C(Nc1cnn(-c2csc(C(=O)NC3COC3)c2)c1)Nc1ccccc1Cl,enzyme activity,inhibitor,,5 µM,remaining activity,107%
Cc1nccc(COC(=O)N2C[C@@H]3[C@@H](CNC(=O)c4ccc5[nH]nnc5c4)[C@@H]3C2)n1,binding,,competition with immobilised ligand,1 µM,remaining binding,100%
COc1cc(Nc2c(C#N)cnc3cc(OCCCN4CCN(C)CC4)c(OC)cc23)c(Cl)cc1Cl,cell-free assay,,,0.5 µM,remaining signal,67.6%
CC(C)(C)c1nc(-c2cccc(NS(=O)(=O)c3c(F)cccc3F)c2F)c(-c2ccnc(N)n2)s1,enzyme activity,inhibitor,radiometric,1 µM,remaining activity,75%
CCS(=O)(=O)c1cc2cc(C[C@](O)(CC(C)(C)c3ccc(F)cc3C(N)=O)C(F)(F)F)[nH]c2cn1,cell-free assay,,competition with immobilised ligand,1 µM,remaining binding,100%
